Laboratory results: ChEMBL document CHEMBL1153616, “Synthesis and antiviral activity of new pyrazole and thiazole derivatives” (Eur J Med Chem, 2009)

Key:
[1] = Cytotoxicity against HEL cells assessed as minimum cytotoxic concentration required to cause microscopically detectable alteration in normal cell morphology; format: cell-based; conditions: human
Procedure, shortened: (§1)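 Run in parallel with antiviral assays on uninfected cell cultures; test compounds from 10 mg/ml DMSO stocks in serial dilution. Value is minimum cytotoxic concentration (MCC) producing microscopically detectable alteration of normal cell morphology.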

Human alphaherpesvirus 2 = assay: Antiviral activity against HSV2 G infected in human HEL cells assessed as inhibition of virus-induced cytopathicity after 3 days; format: functional, organism-based; conditions: Human alphaherpesvirus 2, strain G, 72 h
Procedure, shortened: (§2)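 Confluent cell monolayers infected with 100 CCID50 virus; after 2 h adsorption at 37 °C, virus removed and serial compound dilutions added (DMSO stocks 10 mg/ml). Incubated 37 °C for 3 days until complete CPE in untreated virus control. EC50 = concentration protecting 50% of infected cells from viral cytopathogenicity; ">" marks highest concentration tested.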

Vaccinia virus = assay: Antiviral activity against Vaccinia virus infected in human HEL cells assessed as inhibition of virus-induced cytopathicity after 3 days; format: functional, organism-based; conditions: Orthopoxvirus vaccinia, 72 h
[2] = test system: Vesicular stomatitis virus; assay: Antiviral activity against Vesicular stomatitis virus infected in human HEL cells assessed as inhibition of virus-induced cytopathicity after 3 days; format: functional, organism-based; conditions: 72 h
Human alphaherpesvirus 1 [3] = assay: Antiviral activity against thymidine kinase-deficient ACV-resistant HSV1 KOS infected in human HEL cells assessed as inhibition of virus-induced cytopathicity after 3 days; format: functional, organism-based; conditions: Human alphaherpesvirus 1, KOS, 72 h
[4] = Cytotoxicity against human HeLa cells assessed as minimum cytotoxic concentration required to cause microscopically detectable alteration in normal cell morphology; format: cell-based; procedure, shortened: as §1
[5] = test system: Vesicular stomatitis virus; assay: Antiviral activity against Vesicular stomatitis virus infected in human HeLa cells assessed as inhibition of virus-induced cytopathicity after 3 days; format: functional, organism-based; conditions: 72 h
Human alphaherpesvirus 1 [6] = assay: Antiviral activity against HSV1 KOS infected in human HEL cells assessed as inhibition of virus-induced cytopathicity after 3 days; format: functional, organism-based; conditions: Human alphaherpesvirus 1, KOS, 72 h
Coxsackievirus B4 [7] = assay: Antiviral activity against Coxsackievirus B4 infected in human HeLa cells assessed as inhibition of virus-induced cytopathicity after 3 days; format: functional, organism-based; conditions: Enterovirus B, 72 h
Procedure, shortened: (§3)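 Confluent cell monolayers infected with 100 CCID50 virus; after 2 h adsorption at 37 °C, virus removed and serial compound dilutions added (DMSO stocks 10 mg/ml). Incubated 37 °C for 3 days until complete CPE in untreated virus control.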

[8] = test system: Respiratory syncytial virus; assay: Antiviral activity against RSV infected in human HeLa cells assessed as inhibition of virus-induced cytopathicity after 3 days; format: functional, organism-based; conditions: 72 h; procedure, shortened: as §2
[9] = Cytotoxicity against african green monkey Vero cells assessed as minimum cytotoxic concentration required to cause microscopically detectable alteration in normal cell morphology; format: cell-based; conditions: chlorocebus sabaeus; procedure, shortened: as §1
Human respirovirus 3 = assay: Antiviral activity against Parainfluenza virus type 3 infected in african green monkey Vero cells assessed as inhibition of virus-induced cytopathicity after 3 days; format: functional, organism-based; conditions: Human respirovirus 3, Vero, 72 h; procedure, shortened: as §2
[10] = test system: Mammalian orthoreovirus 1; assay: Antiviral activity against Reovirus 1 infected in african green monkey Vero cells assessed as inhibition of virus-induced cytopathicity after 3 days; format: functional, organism-based; conditions: Mammalian orthoreovirus 1, Vero, 72 h; procedure, shortened: as §2
Sindbis virus = assay: Antiviral activity against Sindbis virus infected in african green monkey Vero cells assessed as inhibition of virus-induced cytopathicity after 3 days postinfection; format: functional, organism-based; conditions: 72 h; procedure, shortened: as §2
Coxsackievirus B4 [11] = assay: Antiviral activity against Coxsackievirus B4 infected in african green monkey Vero cells assessed as inhibition of virus-induced cytopathicity after 3 days; format: functional, organism-based; conditions: Enterovirus B, 72 h; procedure, shortened: as §2
Punta Toro virus = assay: Antiviral activity against Punta Toro virus infected in african green monkey Vero cells assessed as inhibition of virus-induced cytopathicity after 3 days; format: functional, organism-based; conditions: 72 h; procedure, shortened: as §3
[12] = Selectivity index, ratio of MCC for human HeLa cells to EC50 for Coxsackievirus B4; format: toxicity, cell-based; conditions: read-out: Selectivity Index
Procedure, shortened: (§4)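 The ratio was MCC/EC50. MCC was the minimum concentration causing microscopically visible change in normal morphology of uninfected HEL, HeLa or Vero cells, scored in parallel with the antiviral test. EC50 came from the CPE assay: 100 CCID50 infection, 2 h adsorption at 37 °C, serial compound dilutions, and 3 days at 37 °C. It was the concentration protecting 50% of cells from virus-induced CPE.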

[13] = Selectivity index, ratio of MCC for human HEL cells to EC50 for sVesicular stomatitis virus; format: toxicity, cell-based; conditions: read-out: Selectivity Index; procedure, shortened: as §4
[14] = Selectivity index, ratio of MCC for african green monkey Vero cells to EC50 for Reovirus 1; format: toxicity, cell-based; conditions: read-out: Selectivity Index; procedure, shortened: as §4
[15] = Selectivity index, ratio of MCC for african green monkey Vero cells to EC50 for Sindbis virus; format: toxicity, cell-based; conditions: read-out: Selectivity Index; procedure, shortened: as §4
[16] = Selectivity index, ratio of MCC for african green monkey Vero cells to EC50 for Coxsackievirus B4; format: toxicity, cell-based; conditions: read-out: Selectivity Index; procedure, shortened: as §4
[17] = Selectivity index, ratio of MCC for african green monkey Vero cells to EC50 for Punta Toro virus; format: toxicity, cell-based; conditions: read-out: Selectivity Index; procedure, shortened: as §4

| SMILES | MCC [1] | EC50 (Human alphaherpesvirus 2) | EC50 (Vaccinia virus) | EC50 [2] | EC50 (Human alphaherpesvirus 1 [3]) | MCC [4] | EC50 [5] | EC50 (Human alphaherpesvirus 1 [6]) | EC50 (Coxsackievirus B4 [7]) | EC50 [8] | MCC [9] | EC50 (Human respirovirus 3) | EC50 [10] | EC50 (Sindbis virus) | EC50 (Coxsackievirus B4 [11]) | EC50 (Punta Toro virus) | other results |
| --- | --- | --- | --- | --- | --- | --- | --- | --- | --- | --- | --- | --- | --- | --- | --- | --- | --- |
| Cc1ccc(-c2csc(N3N=C(c4ccc(Cl)cc4)CC3c3ccc(OCc4ccccc4)cc3)n2)cc1 (centres undefined) | 100 µg/mL | > 20 mg/L | > 20 mg/L | > 20 mg/L | > 20 mg/L | > 100 µg/mL | > 100 mg/L | > 20 mg/L | > 100 mg/L | > 100 mg/L | 100 µg/mL | > 20 mg/L | > 20 mg/L | > 20 mg/L | > 20 mg/L | > 20 mg/L | – |
| Cc1ccc(C2=NN(C(N)=S)C(c3ccc(OCc4ccccc4)cc3)C2)cc1 (centres undefined) | 100 µg/mL | > 20 mg/L | > 20 mg/L | > 20 mg/L | > 20 mg/L | 4 µg/mL | > 0.8 mg/L | > 20 mg/L | > 0.8 mg/L | > 0.8 mg/L | 100 µg/mL | > 20 mg/L | > 20 mg/L | > 20 mg/L | > 20 mg/L | > 20 mg/L | selectivity ratio [12]: 5 |
| Clc1ccc(-c2csc(N3N=C(c4ccccc4)CC3c3ccc(OCc4ccccc4)cc3)n2)cc1 (centres undefined) | 100 µg/mL | > 20 mg/L | > 20 mg/L | > 20 mg/L | > 20 mg/L | 100 µg/mL | > 20 mg/L | > 20 mg/L | > 20 mg/L | > 20 mg/L | 100 µg/mL | > 20 mg/L | > 20 mg/L | > 20 mg/L | > 20 mg/L | > 20 mg/L | – |
| Clc1ccc(C2=NN(c3nc(-c4ccc(Cl)cc4)cs3)C(c3ccc(OCc4ccccc4)cc3)C2)cc1 (centres undefined) | > 100 µg/mL | > 100 mg/L | > 100 mg/L | > 100 mg/L | > 100 mg/L | > 100 µg/mL | > 100 mg/L | > 100 mg/L | > 100 mg/L | > 100 mg/L | 100 µg/mL | > 20 mg/L | > 20 mg/L | > 20 mg/L | > 20 mg/L | > 20 mg/L | – |
| O=C1CSC(N2N=C(c3ccccc3)CC2c2ccc(OCc3ccccc3)cc2)=N1 (centres undefined) | 100 µg/mL | > 20 mg/L | > 20 mg/L | > 20 mg/L | > 20 mg/L | 100 µg/mL | > 20 mg/L | > 20 mg/L | > 20 mg/L | > 20 mg/L | 100 µg/mL | > 20 mg/L | > 20 mg/L | > 20 mg/L | > 20 mg/L | > 20 mg/L | – |
| NC(=S)N1N=C(c2ccc(Cl)cc2)CC1c1ccc(OCc2ccccc2)cc1 (centres undefined) | > 100 µg/mL | > 100 mg/L | > 100 mg/L | > 100 mg/L | > 100 mg/L | > 100 µg/mL | > 100 mg/L | > 100 mg/L | > 100 mg/L | > 100 mg/L | > 100 µg/mL | > 100 mg/L | > 100 mg/L | > 100 mg/L | > 100 mg/L | > 100 mg/L | – |
| CC(=O)N1N=C(c2ccc(C)cc2)CC1c1ccc(OCc2ccccc2)cc1 (centres undefined) | 20 µg/mL | > 4 mg/L | > 4 mg/L | > 4 mg/L | > 4 mg/L | 20 µg/mL | > 4 mg/L | > 4 mg/L | > 4 mg/L | > 4 mg/L | 20 µg/mL | > 4 mg/L | > 4 mg/L | > 4 mg/L | > 4 mg/L | > 4 mg/L | selectivity ratio [13]: 5; selectivity ratio [12]: 5; selectivity ratio [14]: 5; selectivity ratio [15]: 5; selectivity ratio [16]: 5; selectivity ratio [17]: 5 |
